Here are results for 14 compounds from ChEMBL document CHEMBL2177018, “Identification, synthesis, and biological evaluation of metabolites of the experimental cancer treatment drugs indotecan (LMP400) and indimitecan (LMP776) and investigation of isomerically hydroxylated indenoisoquinoline analogues as topoisomerase I poisons” (J Med Chem, 2012).

Data set [1] addresses T1, DNA topoisomerase 1 (Homo sapiens) (UniProt P11387).
T1 sequence (whole entry): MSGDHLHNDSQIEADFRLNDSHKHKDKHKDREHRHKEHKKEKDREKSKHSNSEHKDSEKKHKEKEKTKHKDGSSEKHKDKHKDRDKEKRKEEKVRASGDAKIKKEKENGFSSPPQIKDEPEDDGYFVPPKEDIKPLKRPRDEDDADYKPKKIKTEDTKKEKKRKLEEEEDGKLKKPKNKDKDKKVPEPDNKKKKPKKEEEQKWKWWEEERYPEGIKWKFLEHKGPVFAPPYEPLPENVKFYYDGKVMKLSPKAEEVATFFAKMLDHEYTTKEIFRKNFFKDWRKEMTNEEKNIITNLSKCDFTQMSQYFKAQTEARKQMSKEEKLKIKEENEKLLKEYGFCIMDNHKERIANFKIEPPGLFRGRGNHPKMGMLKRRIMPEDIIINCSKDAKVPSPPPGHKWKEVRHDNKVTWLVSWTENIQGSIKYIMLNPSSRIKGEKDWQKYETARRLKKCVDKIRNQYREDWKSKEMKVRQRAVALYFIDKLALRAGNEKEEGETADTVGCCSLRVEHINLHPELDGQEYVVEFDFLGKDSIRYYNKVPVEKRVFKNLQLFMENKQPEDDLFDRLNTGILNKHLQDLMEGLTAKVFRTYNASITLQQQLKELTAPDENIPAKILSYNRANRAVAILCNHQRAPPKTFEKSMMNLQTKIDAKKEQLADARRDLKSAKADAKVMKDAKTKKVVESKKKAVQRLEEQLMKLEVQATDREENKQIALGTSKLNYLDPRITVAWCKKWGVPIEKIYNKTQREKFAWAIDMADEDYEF
Kind of data set: Inhibition of human recombinant Top1-mediated DNA cleavage after 20 mins by […] analysis relative to camptothecin. More on the design: concentration or dose not given beside the values. The method in brief:
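Baculovirus-purified human recombinant Top1 with ~2 nM 117-bp oligonucleotide, 3′-end 32P-labelled. Compounds at 0.1–100 μM, room temperature 20 min, stopped with 0.5% SDS. 20% denaturing PAGE, phosphorimaging. Cleavage graded against 1 μM camptothecin.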

The subject of the next data set is HOP-62. Kind of data set: Antiproliferative activity against human HOP62 cells. Format: functional. The method in brief:
(§1)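 NCI-60 human tumour cell line panel. Initial one-dose pre-screen at 10−5 molar, then five concentrations from 10−8 to 10−4 molar. GI50 taken as the concentration giving 50% growth inhibition.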

For the next data set, the system named is UACC-62. Kind of data set: Antiproliferative activity against human UACC62 cells. It counts as functional. The gist of the method:
as §1

For another data set, the system named is SN12C. Kind of data set: Antiproliferative activity against human SN12C cells. It counts as functional. The method in brief:
as §1

The test system of the next data set is MCF7. Kind of data set: Antiproliferative activity against human MCF7 cells. Format: functional. The gist of the method:
as §1

In another data set the test system is SF-539. Kind of data set: Antiproliferative activity against human SF539 cells. Format: functional. The gist of the method: as §1
For another data set, the system named is HCT-116. Kind of data set: Antiproliferative activity against human HCT116 cells. It counts as functional. The method in brief: as §1
Another data set has as its system DU-145. Kind of data set: Antiproliferative activity against human DU145 cells. Format: functional. The method in brief: as §1
Another data set has as its system OVCAR-3. Kind of data set: Antiproliferative activity against human OVCAR3 cells. Format: functional. The gist of the method:
as §1

Data set [2] deals with Liver microsomes. Kind of data set: Drug metabolism in human liver microsomes assessed as formation of 8,9-Dihydroxy-2,3-dimethoxy-6-(3-morpholinopropyl)-5Hindeno[ 1,2-c]isoquinoline-5,11(6H)-dione at 10 uM after 60 mins in presence of NADPH. It counts as ADME, Microsome. Conditions: 1 h. The gist of the method: (§2)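 Substrate at 10 μM with pooled human liver microsomes (15 donors, mixed gender; 1 mg/mL protein) in 50 mM phosphate, pH 7.4, 37 °C. After 5 min preincubation, 1 mM NADPH started a 60 min reaction. Stopped on ice with acidified acetonitrile; supernatant dried, redissolved, LC-MS and LC-MS/MS. Controls lacked microsomes or NADPH.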
For orientation: Liver microsomes are vesicles of endoplasmic reticulum, rich in cytochrome P450 enzymes.

Data set [3] concerns Liver microsomes. Kind of data set: Drug metabolism in human liver microsomes assessed as formation of 5,6-Dihydro-3-hydroxy-2-methoxy-8,9-methylenedioxy-6-3- [(morpholino)propyl)]-5,11-dioxo-11H-indeno[1,2-c]- isoquinoline at 10 uM after 60 mins in presence of NADPH. As to conditions: 1 h. It counts as ADME, Microsome. The gist of the method: as §2
Data set [4] relates to Liver microsomes. Kind of data set: Drug metabolism in human liver microsomes assessed as formation of 6-(3-(1H-Imidazol-1-yl)propyl)-8,9-dihydroxy-2,3-dimethoxy-5H-indeno[1,2-c]isoquinoline-5,11(6H)-dione at 10 uM after 60 mins in presence of NADPH. Format: ADME, Microsome. The gist of the method: as §2
The subject of data set [5] is Liver microsomes. Kind of data set: Drug metabolism in human liver microsomes assessed as formation of 5,6-Dihydro-3-hydroxy-6-3-(1H-imidazol-1-yl)propyl)-2-methoxy- 8,9-methylenedioxy-5,11-dioxo-11H-indeno[1,2-c]- isoquinoline at 10 uM after 60 mins in presence of NADPH. It counts as ADME, Microsome. The method in brief:
as §2

The structures appear in SMILES notation. Active and inactive are the calls of the source. The calls are words filed in the database; no cut-off is given here.

The inhibition is the drop in the measured response relative to a control, in per cent. A word on the GI50: it is the concentration giving 50% growth inhibition.

On to `COc1cc2c3c(n(CCCN4CCOCC4)c(=O)c2cc1O)-c1cc2c(cc1C3=O)OCO2`, for which, in [1], the inhibition came to 75%. Further, the GI50 in the data set on HOP-62 was 10 nM; in the data set with UACC-62, less than 10 nM; in the data set on SN12C, less than 10 nM; in the data set on MCF7, less than 10 nM; in the data set with SF-539 it was less than 10 nM; in the data set on HCT-116, 20 nM. Further, the values for the GI50 in the data set with DU-145 and in the data set with OVCAR-3 were less than 10 nM and 30 nM, respectively.
`COc1cc2c(cc1O)-c1c(c3cc(OC)c(OC)cc3c(=O)n1CCCn1ccnc1)C2=O`: the inhibition in data set [1] is 50%. For the same compound, the 50% growth inhibitory concentration (GI50) was greater than 100000 nM in the data set with HOP-62; 331 nM in the data set with UACC-62; 50 nM with MCF7; greater than 100000 nM with HCT-116; greater than 100000 nM in the data set with DU-145; greater than 100000 nM in the data set with OVCAR-3.
With `COc1cc2c(=O)n(CCCn3ccnc3)c3c(c2cc1O)C(=O)c1cc2c(cc1-3)OCO2`, the inhibition result in data set [1] is “Active”. Further, the GI50 in the data set with HOP-62 is less than 10 nM; with UACC-62, 30 nM; in the data set on SN12C, less than 10 nM; in the data set on SF-539 it was less than 10 nM; in the data set on HCT-116, 20 nM; in the data set on DU-145 it was less than 10 nM. In addition, in the data set on OVCAR-3, the GI50 was 70 nM.
On to `COc1cc2c(cc1O)-c1c(c3cc(OC)c(OC)cc3c(=O)n1CCCN1CCOCC1)C2=O`, for which the inhibition in data set [1] came out at 75%. For the same compound, the GI50 was 180 nM with HOP-62; 70 nM in the data set on UACC-62; 191 nM with SN12C; 30 nM in the data set on MCF7; 282 nM in the data set on SF-539; 2340 nM in the data set with HCT-116. The GI50 with DU-145 is 204 nM; in the data set on OVCAR-3, 8320 nM.
On to `COc1cc2c(cc1O)C(=O)c1c-2n(CCCN2CCOCC2)c(=O)c2cc(OC)c(OC)cc12`, for which, in [1], the inhibition entry was “Active”. The GI50 in the data set on HOP-62 was 20 nM; with UACC-62 it was 20 nM; in the data set on SN12C, 20 nM; in the data set with MCF7 it was 20 nM; in the data set with SF-539, 20 nM; in the data set on HCT-116 it was 30 nM. The GI50 with DU-145 amounted to 20 nM; with OVCAR-3, 30 nM.
Take `COc1cc2c(cc1O)C(=O)c1c-2n(CCCn2ccnc2)c(=O)c2cc(OC)c(OC)cc12`: the inhibition entry in data set [1] was “Active”. Further, the GI50 in the data set on HOP-62, in the data set with UACC-62, in the data set on SN12C, in the data set on MCF7, in the data set on SF-539 and with HCT-116 was less than 10 nM throughout. Besides, the GI50 was less than 10 nM with DU-145 and 20 nM with OVCAR-3.
Consider `COc1cc2c3c(n(CCCN4CCOCC4)c(=O)c2cc1OC)-c1cc2c(cc1C3=O)OCO2` [INDOTECAN], for which the Drug metabolism result with Liver microsomes [2] and with Liver microsomes [3] was “Active” throughout.
Regarding `COc1cc2c3c(n(CCCn4ccnc4)c(=O)c2cc1OC)-c1cc2c(cc1C3=O)OCO2` [INDIMITECAN], the Drug metabolism result in the data set on Liver microsomes [4] and in the data set with Liver microsomes [5] was “Active” in each case.
Consider `COc1cc2c(=O)n(CCCN3CCOCC3)c3c(c2cc1O)C(=O)c1cc2c(cc1-3)OCO2`, for which the inhibition in data set [1] came out at 50%. The GI50 in the data set on HOP-62 was 257 nM; in the data set with UACC-62, 282 nM; with SN12C, 195 nM; in the data set with MCF7 it was 144 nM; in the data set on SF-539, 335 nM; in the data set with HCT-116, 279 nM. Also, the GI50 in the data set with DU-145 turned out to be 257 nM; in the data set on OVCAR-3, 871 nM.
As for `COc1cc2c3c(n(CCCn4ccnc4)c(=O)c2cc1O)-c1cc2c(cc1C3=O)OCO2`, the inhibition entry in data set [1] was “Active”. For the same compound, the GI50 in the data set on HOP-62, in the data set on UACC-62, in the data set on SN12C, in the data set with MCF7, in the data set on SF-539 and with HCT-116 was less than 10 nM each time. In addition, the GI50 is less than 10 nM in the data set on DU-145 and 30 nM with OVCAR-3.
Take `COc1cc2c3c(n(CCCn4ccnc4)c(=O)c2cc1OC)-c1cc2c(cc1C3O)OCO2` (centres undefined): the inhibition in data set [1] was 50%. Further, the GI50 was 549 nM with HOP-62; 372 nM in the data set with UACC-62; 501 nM in the data set with SN12C; 427 nM in the data set with MCF7; 479 nM in the data set with SF-539; 1350 nM with HCT-116. Besides, the results for the GI50 with DU-145 and in the data set on OVCAR-3 were 407 nM and 1950 nM, respectively.
For the compound `COc1cc2c3c(n(CCCN4CCOCC4)c(=O)c2cc1OC)-c1cc2c(cc1C3O)OCO2` (centres undefined), in [1], the inhibition stood at 50%. Also, the concentration for 50% growth inhibition (GI50) in the data set with HOP-62 amounted to 2090 nM; in the data set on UACC-62 it was 776 nM; with SN12C, 3390 nM; with MCF7 it was 646 nM; with SF-539 it was 2400 nM; in the data set with HCT-116, 2400 nM. For the same compound, the GI50 was 2630 nM with DU-145 and 4790 nM with OVCAR-3.
For `COc1cc2c3c(n(CCCN4CCOCC4)c(=O)c2cc1OC)-c1cc(O)c(O)cc1C3=O`, the inhibition entry in [1] is “Active”. The GI50 in the data set on HOP-62 worked out at 371 nM; with UACC-62 it was 78 nM; in the data set on SN12C, 65 nM; in the data set on MCF7 it was 50 nM; with SF-539 it was 148 nM; in the data set with HCT-116, 407 nM. For the same compound, the GI50 with DU-145 was determined as 490 nM; with OVCAR-3 it was 501 nM.
As for `COc1cc2c3c(n(CCCn4ccnc4)c(=O)c2cc1OC)-c1cc(O)c(O)cc1C3=O`, in [1], the inhibition is 50%. Further, the GI50 was 40 nM in the data set on HOP-62; less than 10 nM in the data set on UACC-62; 30 nM with SN12C; 20 nM in the data set with MCF7; 10 nM with SF-539; 229 nM in the data set with HCT-116. Also, the results for the GI50 with DU-145 and with OVCAR-3 were 100 nM and 407 nM, respectively.
